Data on one molecule can be found in ChEMBL document CHEMBL1649111, “Restoration of susceptibility of intracellular methicillin-resistant Staphylococcus aureus to beta-lactams: comparison of strains, cells, and antibiotics” (Antimicrob Agents Chemother, 2008).

For data set [1], the system named is Staphylococcus aureus. The experiment in a line: Antimicrobial activity against animal acquired methicillin-resistant Staphylococcus aureus N7112046 infected in human THP-1 cells assessed as decrease in bacterial growth after 24 hrs at pH 5.5. The data set is classed as functional, organism-based. To be noted: N7112046, THP-1, 24 h. The gist of the method: (§1)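 Bacteria phagocytosed by unactivated human THP-1 macrophages, then incubated 24 h with extracellular antibiotic at about 0.01× to 100× the pH 5.5 broth MIC. CFU per mg cell protein counted against the original inoculum, n = 3. A Hill-equation fit (slope factor 1) gave Emin and Emax, extrapolated to infinitely low and high concentration, and EC50. Static concentration was graphically interpolated.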

Data set [2] has as its system Staphylococcus aureus. Nature of the data set: Antimicrobial activity against beta-lactamase negative methicillin-susceptible Staphylococcus aureus ATCC 25923 infected in human THP-1 cells assessed as increase in bacterial count from original inoculum at low compound concentration after 24 hrs at pH 5.5. Type of data set: functional. The method in brief:
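MSSA ATCC 25923 phagocytized by unactivated THP-1 macrophages; extracellular antibiotic from about 0.01× to 100× the broth MIC at pH 5.5, with gentamicin 0.5 mg/liter to block extracellular growth. CFU per mg cell protein counted at 24 h vs. original inoculum (n = 3). A Hill equation (slope factor 1) gives Emin/Emax, extrapolated to infinitely low/high concentration. Static concentration is read by graphical interpolation.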

The nature of data set [3]: Chemical stability of the compound assessed as compound remaining after 24 hrs PBS buffer by HPLC analysis at pH 5.5. The data set is classed as physicochemical. Particulars: read-out: Activity. The gist of the method: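 Drug at 50 mg/liter initial concentration incubated 24 h at 37°C in buffered medium at pH 7.4 or 5.5. Remaining drug measured by HPLC signal disappearance; mobile phase 25 mM phosphate buffer pH 6.7 with acetonitrile (75:25).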

Data set [4] deals with Staphylococcus aureus. Nature of the data set: Bacteriostatic activity against hospital acquired methicillin-resistant Staphylococcus aureus ATCC 33591 infected in human THP-1 cells assessed as decrease in bacterial growth after 24 hrs at pH 7.4. The data set is classed as functional. The gist of the method:
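THP-1 macrophages, unactivated, infected with MRSA ATCC 33591. Cloxacillin over a range of extracellular concentrations (mg/liter) with a 24-h exposure. CFU per mg cell protein as change from the original inoculum, n = 3. Hill equation fitted with slope factor 1; static concentration (no change from inoculum) read by graphical interpolation.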

In data set [5] the test system is Staphylococcus aureus. The experiment in a line: Antimicrobial activity against intracellular beta-lactamase negative methicillin-susceptible Staphylococcus aureus ATCC 25923 infected in human keratinocytes assessed as increase in bacterial count from original inoculum at low compound concentration after 24 hrs at pH 7.4. Type of data set: functional. The method in brief:
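Primary human skin keratinocytes or Calu-3 bronchial epithelial cells infected with MSSA ATCC 25923 at 5 × 10⁷ to 1 × 10⁸ bacteria/ml, 2 h internalization. Postphagocytosis inoculum 1.5 × 10⁶ to 3.0 × 10⁶ CFU/mg protein. Cloxacillin concentration range for 24 h; CFU/mg protein change vs. inoculum (n = 3). Hill fit gives Emin/Emax; static concentration by graphical interpolation.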

The test system of data set [6] is Staphylococcus aureus. The experiment in a line: Antimicrobial activity against constitutive beta-lactamase negative methicillin-resistant Staphylococcus aureus COL NRS100 by broth microdilution method at pH 5.5. The data set is classed as functional.
Data set [7] relates to Staphylococcus aureus. The experiment in a line: Bacteriostatic activity against intracellular hospital acquired methicillin-resistant Staphylococcus aureus ATCC 33591 infected in activated human THP-1 cells assessed as decrease in bacterial growth after 24 hrs at pH 7.4. Type of data set: functional. The method in brief:
(§2)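 THP-1 cells activated by 24-h culture with phorbol myristate acetate 2 mg/liter, then infected like unactivated THP-1. Cloxacillin dose range in mg/liter for 24 h. CFU per mg cell protein relative to the original inoculum, n = 3. Emin and Emax extrapolated from a Hill fit (slope 1), with EC50 as total drug; static concentration by graphical interpolation.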

For data set [8], the system named is Staphylococcus aureus. The experiment in a line: Bacteriostatic activity against beta-lactamase negative methicillin-susceptible Staphylococcus aureus ATCC 25923 infected in human THP-1 cells assessed as decrease in bacterial growth after 24 hrs at pH 7.4. Type of data set: functional.
Data set [9] relates to Staphylococcus aureus. The experiment in a line: Antimicrobial activity against hospital acquired methicillin-resistant Staphylococcus aureus ATCC 33591 infected in human THP-1 cells assessed as increase in bacterial count from original inoculum at low compound concentration after 24 hrs at pH 7.4. Type of data set: functional.
Data set [10] has as its system Staphylococcus aureus. The experiment in a line: Antimicrobial activity against intracellular beta-lactamase negative methicillin-susceptible Staphylococcus aureus ATCC 25923 infected in activated human THP-1 cells assessed as decrease in bacterial growth after 24 hrs at pH 7.4. To be noted: ATCC 25923, THP-1, 24 h. The data set is classed as functional, organism-based. The method in brief:
as §2

The test system of data set [11] is Staphylococcus aureus. The experiment in a line: Antimicrobial activity against hospital acquired methicillin-resistant Staphylococcus aureus N4120032 obtained from wound infection of patient by broth microdilution method at pH 7.4. Type of data set: functional. The gist of the method:
(§3)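 Minimal inhibitory concentration by broth microdilution at pH 7.4, read in mg/liter. The MRSA genotype was confirmed by mecA PCR, and the SCCmec subgroup was assigned by multiplex PCR.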
For orientation: Broth dilution looks for growth in wells or tubes with falling amounts of substance.

Data set [12] has as its system Staphylococcus aureus. Nature of the data set: Antimicrobial activity against hospital acquired methicillin-resistant Staphylococcus aureus N4120210 obtained from urinary tract infection patient by broth microdilution method at pH 7.4. Type of data set: functional. To be noted: N4120210, Urine. The method in brief:
as §3

Data set [13] relates to Staphylococcus aureus. The experiment in a line: Antimicrobial activity against intracellular beta-lactamase negative methicillin-susceptible Staphylococcus aureus ATCC 25923 infected in activated human THP-1 cells assessed as decrease in bacterial count from original inoculum at high compound concentration after 24 hrs at pH 7.4. Type of data set: functional.
Data set [14] has as its system Staphylococcus aureus. Nature of the data set: Bacteriostatic activity against animal acquired methicillin-resistant Staphylococcus aureus N7112046 infected in human THP-1 cells assessed as decrease in bacterial growth after 24 hrs at pH 5.5. The data set is classed as functional. The gist of the method: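 Human THP-1 macrophages infected with each S. aureus strain. Cloxacillin added extracellularly at about 0.01× to 100× the broth MIC measured at pH 5.5, with gentamicin 0.5 mg/liter to stop extracellular growth. Incubated 24 h. CFU counted per mg cell protein as change from the post-phagocytosis inoculum, n = 3. Emin, Emax and EC50 from a Hill fit; static concentration by graphical interpolation.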

The subject of data set [15] is Staphylococcus aureus. Nature of the data set: Antimicrobial activity against hospital acquired methicillin-resistant and vancomycin-intermediate Staphylococcus aureus NRS126 obtained from bloodstream infection of patient infected in human THP-1 cells assessed as decrease in bacterial growth after 24 hrs at pH 5.5. The data set is classed as functional, organism-based. To be noted: NRS126, THP-1, 24 h. The method in brief:
as §1

Data set [16] relates to Staphylococcus aureus. The experiment in a line: Antimicrobial activity against hospital acquired methicillin-resistant Staphylococcus aureus ATCC 33591 by broth microdilution method at pH 5.5. Type of data set: functional.
Data set [17] concerns Staphylococcus aureus. The experiment in a line: Antimicrobial activity against intracellular hospital acquired methicillin-resistant Staphylococcus aureus ATCC 33591 infected in human keratinocytes assessed as decrease in bacterial growth after 24 hrs at pH 7.4. Type of data set: functional, organism-based. To be noted: ATCC 33591, 24 h. The gist of the method: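 Primary human skin keratinocytes or Calu-3 bronchial epithelial cells, given an inoculum of 5 × 10⁷ to 1 × 10⁸ bacteria/ml and 2 h for internalization. Post-phagocytosis load 1.5 × 10⁶ to 3.0 × 10⁶ CFU per mg cell protein. Cloxacillin dose range in mg/liter for 24 h, n = 3. Hill-derived Emin, Emax and EC50; static concentration interpolated.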

In data set [18] the test system is Staphylococcus aureus. Nature of the data set: Antimicrobial activity against Panton-valentine leukocidin positive community acquired methicillin-resistant Staphylococcus aureus N4042228 infected in human THP-1 cells assessed as decrease in bacterial count from original inoculum at high compound concentration after 24 hrs at pH 5.5. The data set is classed as functional. The gist of the method:
as §1

Data set [19] concerns Staphylococcus aureus. Nature of the data set: Antimicrobial activity against constitutive beta-lactamase negative methicillin-resistant Staphylococcus aureus COL NRS100 infected in human THP-1 cells assessed as increase in bacterial count from original inoculum at low compound concentration after 24 hrs at pH 5.5. Type of data set: functional. The gist of the method:
as §1

Structures are written as SMILES. Converted amounts (≈) assume the structure as drawn.

As for `Cc1onc(-c2ccccc2Cl)c1C(=O)N[C@@H]1C(=O)N2[C@@H]1SC(C)(C)[C@@H]2C(=O)O` [CLOXACILLIN], the EC50 is 6.99 ×MIC in the data set on Staphylococcus aureus [1], 0.43 µg/mL (≈ 0.986 µM) in the data set on Staphylococcus aureus [10], 5.33 ×MIC in the data set on Staphylococcus aureus [15] and 0.39 µg/mL (≈ 0.895 µM) with Staphylococcus aureus [17]. Besides, the log10cfu stood at 1.96 with Staphylococcus aureus [2]; 2.64 with Staphylococcus aureus [5]; 2.27 in the data set on Staphylococcus aureus [9]; 0.9 in the data set with Staphylococcus aureus [13]; 0.63 in the data set on Staphylococcus aureus [18]; 2.42 with Staphylococcus aureus [19]. Also, the remaining at 24 h in [3] turned out to be 93.3%. Besides, the Activity with Staphylococcus aureus [4] came to 0.9 mg/L; in the data set with Staphylococcus aureus [7] it was 1 mg/L; in the data set with Staphylococcus aureus [8], 0.6 mg/L; in the data set with Staphylococcus aureus [14], 17.8 ×MIC. Moreover, the MIC with Staphylococcus aureus [6] came to 0.25 µg/mL (≈ 0.574 µM); against Staphylococcus aureus [11], 1 µg/mL (≈ 2.29 µM); in the data set on Staphylococcus aureus [12], 2 µg/mL (≈ 4.59 µM); in the data set with Staphylococcus aureus [16], 0.06 µg/mL (≈ 0.138 µM).

By MIC is commonly meant the lowest concentration found to suppress growth. High values mean weaker potency, low ones greater potency.
